Measured values: publication PMC9245008 (ACS chemical biology, 2022)

What was measured:
[1] = biological target: T1, TAK1 (Homo sapiens, UniProt O43318); assay: Potency of takinib analogues against TAK1; format: biochemical
T1 sequence (O43318 1-303 limits assumed): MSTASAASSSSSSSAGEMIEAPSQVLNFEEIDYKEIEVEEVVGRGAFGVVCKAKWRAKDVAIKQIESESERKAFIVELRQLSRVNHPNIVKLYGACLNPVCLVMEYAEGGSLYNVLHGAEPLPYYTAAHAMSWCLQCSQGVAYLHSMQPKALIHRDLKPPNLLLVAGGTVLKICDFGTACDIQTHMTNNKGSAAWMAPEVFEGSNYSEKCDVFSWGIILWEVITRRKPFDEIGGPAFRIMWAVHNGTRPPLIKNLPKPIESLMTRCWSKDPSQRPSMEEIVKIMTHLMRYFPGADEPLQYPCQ

[2] = biological target: T2, NUAK1 (Homo sapiens, UniProt O60285); assay: MRC Dundee kinase panel screen at 10 μM; format: biochemical
T2 sequence (O60285 1-661): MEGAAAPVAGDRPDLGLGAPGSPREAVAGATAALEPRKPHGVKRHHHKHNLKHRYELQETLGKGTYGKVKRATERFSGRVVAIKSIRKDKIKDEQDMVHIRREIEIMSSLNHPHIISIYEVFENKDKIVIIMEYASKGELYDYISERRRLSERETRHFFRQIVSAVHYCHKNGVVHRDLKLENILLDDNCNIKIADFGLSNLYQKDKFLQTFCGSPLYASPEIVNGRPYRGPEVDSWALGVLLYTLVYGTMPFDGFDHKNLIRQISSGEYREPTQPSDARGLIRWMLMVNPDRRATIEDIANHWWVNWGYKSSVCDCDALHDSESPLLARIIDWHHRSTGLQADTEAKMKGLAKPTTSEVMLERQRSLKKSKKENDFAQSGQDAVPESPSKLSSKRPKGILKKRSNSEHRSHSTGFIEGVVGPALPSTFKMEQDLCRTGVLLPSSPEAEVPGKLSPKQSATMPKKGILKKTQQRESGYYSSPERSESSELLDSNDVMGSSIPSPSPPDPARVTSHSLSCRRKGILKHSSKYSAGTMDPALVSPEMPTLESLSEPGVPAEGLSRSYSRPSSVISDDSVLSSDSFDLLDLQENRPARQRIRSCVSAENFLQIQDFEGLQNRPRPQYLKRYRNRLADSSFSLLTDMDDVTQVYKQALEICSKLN

[3] = biological target: IRAK1 (Homo sapiens, UniProt P51617); assay: MRC Dundee kinase panel screen at 10 μM; format: biochemical
IRAK1, sequence (P51617 whole entry): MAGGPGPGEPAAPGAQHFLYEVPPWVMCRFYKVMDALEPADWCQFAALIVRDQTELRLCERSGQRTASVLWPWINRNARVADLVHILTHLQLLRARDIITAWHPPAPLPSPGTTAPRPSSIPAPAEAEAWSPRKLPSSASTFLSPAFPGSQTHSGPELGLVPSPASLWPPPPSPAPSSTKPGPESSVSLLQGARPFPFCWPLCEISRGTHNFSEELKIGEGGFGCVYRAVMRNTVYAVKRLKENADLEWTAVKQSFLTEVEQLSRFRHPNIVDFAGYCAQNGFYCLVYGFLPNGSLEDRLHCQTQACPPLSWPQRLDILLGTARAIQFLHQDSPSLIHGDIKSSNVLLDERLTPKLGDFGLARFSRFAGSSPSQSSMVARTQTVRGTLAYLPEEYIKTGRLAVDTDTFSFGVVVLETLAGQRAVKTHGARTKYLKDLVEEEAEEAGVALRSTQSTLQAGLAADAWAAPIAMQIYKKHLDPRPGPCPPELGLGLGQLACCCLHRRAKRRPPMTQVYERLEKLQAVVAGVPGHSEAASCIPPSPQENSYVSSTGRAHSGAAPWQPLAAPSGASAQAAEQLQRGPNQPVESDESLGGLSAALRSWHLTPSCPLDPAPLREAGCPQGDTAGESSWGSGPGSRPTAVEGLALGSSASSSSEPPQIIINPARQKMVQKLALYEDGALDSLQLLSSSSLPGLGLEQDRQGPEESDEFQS

[4] = biological target: CLK2 (Homo sapiens, UniProt P49760); assay: Dose–response of top 10 kinase hits; format: biochemical
CLK2, sequence (P49760 whole entry): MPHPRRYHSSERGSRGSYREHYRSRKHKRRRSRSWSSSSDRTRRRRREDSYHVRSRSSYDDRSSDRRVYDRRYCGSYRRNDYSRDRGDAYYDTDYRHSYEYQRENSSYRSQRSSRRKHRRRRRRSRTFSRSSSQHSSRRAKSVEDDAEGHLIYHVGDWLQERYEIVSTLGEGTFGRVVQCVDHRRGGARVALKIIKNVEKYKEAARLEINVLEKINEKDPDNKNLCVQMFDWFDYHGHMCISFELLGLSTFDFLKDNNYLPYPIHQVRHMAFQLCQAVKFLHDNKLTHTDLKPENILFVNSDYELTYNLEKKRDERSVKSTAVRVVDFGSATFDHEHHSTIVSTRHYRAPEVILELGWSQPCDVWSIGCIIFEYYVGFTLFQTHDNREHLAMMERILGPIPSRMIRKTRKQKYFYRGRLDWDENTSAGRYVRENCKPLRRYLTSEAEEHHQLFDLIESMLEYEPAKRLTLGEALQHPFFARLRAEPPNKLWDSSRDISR

[5] = biological target: MAP4K5 (Homo sapiens, UniProt Q9Y4K4); assay: Dose–response of top 10 kinase hits; format: biochemical; conditions: read-out: IC50 MAP4K5, n = 2
MAP4K5, sequence (Q9Y4K4 whole entry): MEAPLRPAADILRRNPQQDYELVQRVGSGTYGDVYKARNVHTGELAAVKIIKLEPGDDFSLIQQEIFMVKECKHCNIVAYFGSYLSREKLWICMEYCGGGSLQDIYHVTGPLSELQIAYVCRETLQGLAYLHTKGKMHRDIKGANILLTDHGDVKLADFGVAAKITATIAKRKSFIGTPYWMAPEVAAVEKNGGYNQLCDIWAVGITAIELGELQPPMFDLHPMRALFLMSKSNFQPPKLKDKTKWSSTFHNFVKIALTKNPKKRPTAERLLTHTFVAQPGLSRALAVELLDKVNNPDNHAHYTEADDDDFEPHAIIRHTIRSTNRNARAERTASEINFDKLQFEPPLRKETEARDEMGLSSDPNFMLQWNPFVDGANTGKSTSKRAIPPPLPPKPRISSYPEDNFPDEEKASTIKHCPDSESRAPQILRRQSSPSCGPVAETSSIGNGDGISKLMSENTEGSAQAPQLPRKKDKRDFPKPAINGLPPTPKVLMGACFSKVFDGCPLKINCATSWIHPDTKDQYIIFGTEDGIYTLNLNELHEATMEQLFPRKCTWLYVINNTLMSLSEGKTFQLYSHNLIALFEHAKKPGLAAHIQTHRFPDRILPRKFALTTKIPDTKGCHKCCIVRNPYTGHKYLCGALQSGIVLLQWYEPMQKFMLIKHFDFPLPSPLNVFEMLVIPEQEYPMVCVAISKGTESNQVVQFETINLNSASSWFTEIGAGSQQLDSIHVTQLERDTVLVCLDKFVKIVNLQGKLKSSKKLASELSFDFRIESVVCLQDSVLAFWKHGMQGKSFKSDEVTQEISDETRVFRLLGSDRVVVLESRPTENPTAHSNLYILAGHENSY

[6] = biological target: T3, NUAK (Homo sapiens, UniProt O60285); assay: Dose–response of top 10 kinase hits; format: biochemical; conditions: read-out: IC50 NUAK, n = 2
T3 sequence (O60285 1-661): T2 sequence (O60285 1-661)

[7] = system: IL-6 expression in THP-1 cells; assay: Cytokine dose–response curves in THP-1 cells; format: cell-based, human; conditions: read-out: IC50 IL-6 expression; LPS-stimulated THP-1, 24 h
Procedure, shortened: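 THP-1 cells differentiated with PMA (100 nM) for up to 72 h, then rested 24 h in PMA-free RPMI. Pretreated with test compound (3.2 nM–32 μM) or DMSO vehicle, then stimulated with LPS (10 ng/mL). After 24 h, TNF, IL-6 and IL-1β in supernatant measured by Luminex and expressed as percent of vehicle control; n = 3.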

## CCCn1c(NC(=O)c2cccc(C(N)=O)c2)nc2ccc(CN3CCCCC3)cc21 [HS-276]
[1]; TAK1
  Ki: 2.5 nM
[1]; read-out: TAK1 IC50
  IC50: 2.5 nM
[2]
  enzymatic activity: < 15%
[3]
  enzymatic activity: < 15%
[4]; from dose–response IC50 values
  TAK1 more potently inhibited than CLK2: 3.6 fold
[4]; read-out: IC50 CLK2, dose–response, n = 2
  IC50: 29 nM
[5]
  IC50: 124 nM
[6]
  IC50: 270 nM
[7]
  IC50: 201 nM
